Our source for the T/C, Activity and Weight difference values is ChEMBL document CHEMBL1124441, “Synthesis of congeners and prodrugs. 3. Water-soluble prodrugs of taxol with potent antitumor activity” (1989).

What all share (format): functional, Mus musculus
Conditions in all cases: route intraperitoneal

The subject of experiment [1] is B16. The experiment is described as follows: Percent of median lifetime of test animals divided by the median lifetime of control animals at a dose of 50 mg/kg intraperitoneally. In outline:
(§1)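 B16 melanoma inoculated ip (10⁶ cells) on day 0. Daily ip treatment for 9 days (Q01Dx09) begins day 1, dosed per injection in mg/kg. %T/C is the median lifespan of treated animals divided by that of tumored untreated controls, ×100. Cures are animals alive on the last test day. Toxic deaths are assessed on day 4.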

In experiment [2] the test system is B16. The experiment is described as follows: Antitumor activity in B16 Melanoma system animals is indicated by survivors on day 4 at a dose of 6.25 mg/kg intraperitoneally. In outline: (§2)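 B16 melanoma, 10^6 cells inoculated ip on day 0. Ip treatment started day 1, schedule Q01Dx09 (one dose daily for 9 days). The score is live animals on day 4 over total animals; early deaths are taken as drug toxicity.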

The test system of experiment [3] is B16. The experiment is described as follows: Difference in body weight in grams between test and control animals at a dose of 50 mg/kg intraperitoneally. In outline: (§3)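 B16 melanoma system: 10⁶ tumor cells inoculated ip on day 0. Drug given ip once daily for 9 days (Q01Dx09) starting day 1, dose as mg/kg body weight per injection. Read-out is the body-weight difference in grams, treated minus control animals. Early deaths, taken as toxicity, are scored on day 4.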

The subject of experiment [4] is B16. The experiment is described as follows: Difference in body weight in grams between test and control animals at a dose of 12.5 mg/kg intraperitoneally. The method, boiled down: as §3
The test system of experiment [5] is B16. The experiment is described as follows: Antitumor activity in B16 Melanoma system animals is indicated by survivors on day 4 at a dose of 25 mg/kg intraperitoneally. In outline: as §2
The subject of experiment [6] is B16. The experiment is described as follows: Antitumor activity in B16 Melanoma system animals is indicated by survivors on day 4 at a dose of 12.5 mg/kg intraperitoneally. In outline:
as §2

In experiment [7] the test system is B16. The experiment is described as follows: Percent of median lifetime of test animals divided by the median lifetime of control animals at a dose of 12.5 mg/kg intraperitoneally. In outline: as §1
The test system of experiment [8] is B16. The experiment is described as follows: Percent of median lifetime of test animals divided by the median lifetime of control animals at a dose of 6.25 mg/kg intraperitoneally. In outline: as §1
In experiment [9] the test system is B16. The experiment is described as follows: Difference in body weight in grams between test and control animals at a dose of 6.25 mg/kg intraperitoneally. The method, boiled down: as §3
The subject of experiment [10] is B16. The experiment is described as follows: Antitumor activity in B16 Melanoma system animals is indicated by survivors on day 4 at a dose of 50 mg/kg intraperitoneally. The method, boiled down: as §2
For experiment [11], the system named is B16. The experiment is described as follows: Percent of median lifetime of test animals divided by the median lifetime of control animals at a dose of 25 mg/kg intraperitoneally. The method, boiled down:
as §1

In experiment [12] the test system is B16. The experiment is described as follows: Difference in body weight in grams between test and control animals at a dose of 25 mg/kg intraperitoneally. The method, boiled down: as §3
Experiment [13] relates to B16. The experiment is described as follows: Percent of median lifetime of test animals divided by the median lifetime of control animals at a dose of 6.13 mg/kg intraperitoneally. The method, boiled down: (§4)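 B16 melanoma, 10^6 cells ip on day 0, ip treatment from day 1, Q01Dx09 (single dose daily for 9 days). %T/C is median lifetime of treated over untreated tumored controls, times 100. Early deaths are assessed on day 4 for toxicity. Cures are animals alive on the last test day.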

For experiment [14], the system named is B16. The experiment is described as follows: Difference in body weight in grams between test and control animals at a dose of 12.25 mg/kg intraperitoneally. In outline: (§5)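 B16 melanoma, 10^6 cells ip on day 0, then ip dosing from day 1, once daily for 9 days (Q01Dx09). The value is the body-weight difference in grams, treated minus tumored control animals.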

In experiment [15] the test system is B16. The experiment is described as follows: Antitumor activity in B16 Melanoma system animals is indicated by survivors on day 4 at a dose of 24.5 mg/kg intraperitoneally. The method, boiled down:
as §2

Experiment [16] relates to B16. The experiment is described as follows: Difference in body weight in grams between test and control animals at a dose of 24.5 mg/kg intraperitoneally. In outline:
as §5

In experiment [17] the test system is B16. The experiment is described as follows: Percent of median lifetime of test animals divided by the median lifetime of control animals at a dose of 49 mg/kg intraperitoneally. The method, boiled down:
as §4

For experiment [18], the system named is B16. The experiment is described as follows: Difference in body weight in grams between test and control animals at a dose of 49 mg/kg intraperitoneally. The method, boiled down: as §5
The subject of experiment [19] is B16. The experiment is described as follows: Percent of median lifetime of test animals divided by the median lifetime of control animals at a dose of 24.5 mg/kg intraperitoneally. In outline: as §4
Experiment [20] concerns B16. The experiment is described as follows: Percent of median lifetime of test animals divided by the median lifetime of control animals at a dose of 12.25 mg/kg intraperitoneally. The method, boiled down:
as §4

Experiment [21] has as its system B16. The experiment is described as follows: Difference in body weight in grams between test and control animals at a dose of 6.13 mg/kg intraperitoneally. The method, boiled down:
as §5

For experiment [22], the system named is B16. The experiment is described as follows: Antitumor activity in B16 Melanoma system animals is indicated by survivors on day 4 at a dose of 6.13 mg/kg intraperitoneally. In outline:
as §2

Experiment [23] has as its system B16. The experiment is described as follows: Antitumor activity in B16 Melanoma system animals is indicated by survivors on day 4 at a dose of 12.25 mg/kg intraperitoneally. In outline: as §2
Experiment [24] relates to B16. The experiment is described as follows: Antitumor activity in B16 Melanoma system animals is indicated by survivors on day 4 at a dose of 49 mg/kg intraperitoneally. In outline: as §2

As to `CC(=O)OC1C(=O)[C@@]2(C)[C@H]([C@H](OC(=O)c3ccccc3)[C@]3(O)CC(OC(=O)C(OC(=O)CCC(=O)O)C(NC(=O)c4ccccc4)c4ccccc4)C(C)=C1C3(C)C)[C@]1(OC(C)=O)CO[C@@H]1C[C@@H]2O.CNC[C@H](O)[C@@H](O)[C@H](O)[C@H](O)CO` (some centres undefined), the T/C in [1] stood at 241%; in experiment [7], 134%; in experiment [8], 125%; in experiment [11], 176%. In addition, the Activity in experiment [2], in experiment [5], in experiment [6] and in experiment [10] was 10 throughout. In addition, the Weight difference in [3] is listed as -0.6 g; in [4] it was 0.3 g; in [9] it was -0.2 g; in experiment [12], 0.3 g.
On to `CC(=O)OC1C(=O)[C@@]2(C)[C@H]([C@H](OC(=O)c3ccccc3)[C@]3(O)CC(OC(=O)C(OC(=O)CCCC(=O)[O-])C(NC(=O)c4ccccc4)c4ccccc4)C(C)=C1C3(C)C)[C@]1(OC(C)=O)CO[C@@H]1C[C@@H]2O.[Na+]` (some centres undefined), for which the T/C in experiment [13] is given as 159%; in experiment [17], 339%; in experiment [19], 225%; in experiment [20] it was 192%. Besides, the Weight difference was 0.6 g in [14], 1.5 g in experiment [16], 0.8 g in experiment [18] and 0.4 g in experiment [21]. For the same molecule, the Activity in [15] stood at 7; in experiment [22], 8; in experiment [23], 8; in [24], 7.

The term T/C denotes the ratio of treated to control.
